Assay outcomes (PubChem BioAssay)
This is a sample that favours compounds with a hit; in the whole collection about 1.9% have one here.
proCasp3 act – procaspase-3 (human) activation; P42574; AID 463141; hit rate 0.11% among 330,000; activation, % at 8.5 µM; recombinant procaspase-3 D3A, Ac-DEVD-pNA absorbance 405 nm;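 active means activation above the mean of all tested compounds plus 3 SD, cut at about 21% in these data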;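 further: 0% = DMSO alone and 100% = DMSO wells spiked with extra 5 µM PC-3 D3A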
Target sequence (P42574 whole entry D9A/D28A/D175A): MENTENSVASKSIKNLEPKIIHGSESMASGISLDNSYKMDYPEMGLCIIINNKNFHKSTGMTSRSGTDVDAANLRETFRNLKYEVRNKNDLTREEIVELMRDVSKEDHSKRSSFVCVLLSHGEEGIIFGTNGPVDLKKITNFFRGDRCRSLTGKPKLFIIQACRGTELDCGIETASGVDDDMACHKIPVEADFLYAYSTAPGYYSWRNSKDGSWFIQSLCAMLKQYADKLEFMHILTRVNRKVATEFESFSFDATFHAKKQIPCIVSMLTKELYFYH
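assay system = Procaspase-3 D3A mutant | signal = absorbance at 405 nm, 0 and 120 min | times = 1 h preincubation plus 2 h reaction at 25 °C | repeats = single replicate | read-out = % activation between DMSO and enzyme-spiked controls | medium = Zinc-free HEPES saline buffer with Triton X-100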
HIF act – HIF pathway transcriptional activation; U2OS HRE-luciferase reporter, luminescence; normalized: DMSO 0%, desferrioxamine 100%; hit rate 0.32% among 300,000; AID 1910; activation, % at 7.5 µM (by protocol);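 active means mean activation of at least 10% of the iron chelator positive control signal, with at least half of replicates also reaching 10%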
Neddylation inh – cullin neddylation inhibition; TR-FRET cullin neddylation, biochemical; inhibition, % at 25 µM; hit rate 0.58% among 360,000; in the data active means inhibition above about 36%
Calb FLC – affects C. albicans growth with fluconazole. C. albicans CaCi-2 + fluconazole, Alamar Blue growth, 48 h. hit rate 0.57% among 300,000. growth inhibition, % (no concentration beside the values);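 active means growth inhibition above about 58% in most replicates, limit read from the data, passing the limit was not always enough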;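 further: all wells also contain fluconazole at 8 µg/ml as a sub-toxic cotreatment; 0% = median of DMSO wells and 100% = median of geldanamycin control wells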
procasp7 counter – counter-screen: procaspase-7 (human) activation; P55210; recombinant procaspase-7, Ac-DEVD-pNA absorbance 405 nm; D23A/D198A/D206A triple mutant, cannot self-cleave; scale: DMSO 0, 5 µM enzyme 100; activation, % at 8.5 µM; hit rate 0.093% among 330,000; AID 463210;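 active means percent activation above the screen-wide mean plus 3 SD, cut at about 25% in these data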
Target sequence (P55210 whole entry D23A/D198A/D206A): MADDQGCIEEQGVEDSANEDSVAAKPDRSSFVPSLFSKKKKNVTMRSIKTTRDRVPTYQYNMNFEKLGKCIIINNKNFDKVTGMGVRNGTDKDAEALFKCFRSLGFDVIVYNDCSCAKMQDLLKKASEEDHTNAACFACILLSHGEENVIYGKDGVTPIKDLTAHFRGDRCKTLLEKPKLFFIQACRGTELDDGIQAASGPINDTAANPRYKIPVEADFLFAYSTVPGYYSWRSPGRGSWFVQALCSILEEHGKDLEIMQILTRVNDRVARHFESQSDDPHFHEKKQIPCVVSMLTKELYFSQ
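System: Uncleavable procaspase-7 mutant enzyme; Amount: 2 µM procaspase-7 mutant as dispensed; Schedule: 1 h compound preincubation, 2 h substrate cleavage, 25 °C; Measured by: 405 nm absorbance of p-nitroaniline; Evaluation: percent activation from buffer-corrected 0–120 min absorbance change; Control set: low DMSO alone, high DMSO plus 5 µM PC-7.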
GAA850 FXN act – increases GAA850 frataxin promoter reporter activity; AID 540364; hit rate 0.56% among 360,000; activation, % at 6 µM; HEK293 lucGAA850 FXN promoter luciferase reporter, 24 h; percent of 10 µM SAHA response;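 active means activation above the average of all compounds screened plus 3 SD, cutoff fixed separately per campaign, cut at about 7.5% in these data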;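 further: 0% = DMSO wells and 100% = 10 µM SAHA wells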
Neddyl conf – cullin neddylation inhibition, confirmation. TR-FRET cullin neddylation biochemical assay. calls only at 25 µM. hit rate 13% among 1,800. shares compounds with Neddylation inh; in the data active means inhibition above about 40%;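 further: neddylation substrate is the cullin 1 ring ligase complex with SKP2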
Starred values were filed as active, the others as inactive; i = inactive; · = not tested or not shown; + = active, no number.

SMILES | proCasp3 act | HIF act | Neddylation inh | Calb FLC | procasp7 counter | GAA850 FXN act | Neddyl conf
CC(C)C[C@@H](NC(=O)C1CCC(CNC(=O)[C@H](Cc2ccccc2)NC(=O)OC(C)(C)C)CC1)C(=O)O (stereo partly drawn) | · | 1.3 | 1.7 | -2.4 | · | 0.9 | ·
CCOC(=O)CNC(=S)N(Cc1ccccc1F)C1CCCCC1 | 0.9 | -0.6 | -10.6 | 6.0 | -0.9 | 2.0 | ·
CCOC(=O)/C(O)=C(\C#N)c1nc2ccccc2[nH]1 | -2.7 | 0.9 | 50.5* | 0.5 | 1.2 | -0.2 | ·
N#Cc1cc(O)c(-n2nnc3ccccc32)cc1C#N | 3.2 | 0.3 | 39.1* | 17.3 | -5.3 | 0.0 | i
CCC(=O)Nc1cc(OC)c(NC(=S)Nc2ccccc2CC)cc1OC | · | · | -0.5 | · | · | -2.1 | ·
O=S1(=O)c2cccc3cccc(c23)N1CCBr | 1.0 | 0.2 | 41.9* | 20.3 | 2.6 | 3.6 | i
OC(Cc1cccc(Br)c1)c1ncc(-c2ccccc2C(F)(F)F)[nH]1 (stereo not drawn) | · | · | -1.2 | · | · | 0.6 | ·
O=C(N/N=C/c1c(O)n(-c2ccccc2Cl)c(=O)c2ccccc12)C1COc2ccccc2O1 (stereo not drawn) | -42.2 | -0.3 | 48.1* | -7.8 | -36.7 | 2.3 | i
Cn1c2ccccc2c(=O)c2cc(C#Cc3cccc(N)c3)ccc21 | -10.8 | · | 5.0 | · | -10.8 | 0.2 | ·
O=c1oc2cccnc2n1CCS(=O)(=O)c1ccc(F)cc1 | 6.4 | -0.3 | 37.6* | -2.5 | 0.5 | -0.1 | i
Cc1cc(C)c2c(N)c(C(=O)c3cccc(Cl)c3)sc2n1 | -24.9 | -0.2 | 37.5* | -9.5 | -28.9 | -1.7 | i
N#Cc1nc(-c2ccco2)oc1NCCN1CCOCC1 | 14.3 | · | 38.6* | 22.5 | 18.7 | -1.7 | i
O=C(Nc1cccnc1Cl)c1cc(-c2cccc(O)c2)on1 | -4.0 | 3.0 | 69.5* | 3.7 | -0.3 | 2.5 | +
CC(=O)Nc1cc2c(cc1Cl)-c1ccccc1C2 | · | · | -26.0 | · | · | 1.6 | ·
O=C(Cn1c(=O)oc2cccnc21)Nc1ccc(C(F)(F)F)cc1 | -0.8 | 0.8 | 40.1* | -4.3 | -0.4 | 2.0 | i
Cc1onc(-c2c(F)cccc2Cl)c1C(=O)OCC(=O)Nc1cccc(S(=O)(=O)N(C)C)c1 | · | · | -11.2 | · | · | -0.5 | ·
OC1CN=C2CCCc3c2n(c2ccc(Cl)cc32)C1 (stereo not drawn) | -6.3 | 0.5 | · | -14.8 | -2.8 | 1.1 | ·
CCN(CC)CCCNc1nc2ccccc2c2[nH]c3ccc(OC)cc3c12 | · | · | · | · | · | 6.1 | ·
CC(=O)c1cccc(Nc2cc(C)nc3ccccc23)c1 | 3.6 | 0.2 | 2.7 | -6.7 | 1.4 | -0.8 | ·
Cc1ccn2c(Nc3ccc4c(c3)OCO4)c(-c3ccccn3)nc2c1 | 0.5 | 3.2 | 21.0 | -22.6 | -4.5 | 0.3 | ·
CCN1C(=O)[C@@H]2[C@@H](c3ccc(SC4CCCCC4)c(OC)c3)N3CCC[C@@]3(C(=O)OC)[C@@H]2C1=O | -0.9 | · | -67.9 | · | -2.4 | 0.2 | ·
COc1ccc(CNC(=S)N/N=C/c2ccc(OC)c(OC)c2)cc1 | 9.9 | 0.7 | 0.8 | 1.3 | 1.7 | -0.5 | ·
COc1ccc(-c2cc3nc(C)cc(N4CCN(C(=O)c5ccoc5)CC4)n3n2)cc1 | · | · | · | · | · | 1.1 | ·
NC(=O)C1C2C=CC(C2)C1c1ccccc1 (stereo not drawn) | · | · | 2.5 | · | · | 0.3 | ·
Cc1ccc(-c2c(C(=O)N/N=C/c3c[nH]c4ccccc34)nnn2-c2nonc2N)cc1 | 9.9 | -0.2 | 49.4* | 4.1 | -0.7 | 1.2 | i
SMILES | proCasp3 act | HIF act | Neddylation inh | Calb FLC | procasp7 counter | GAA850 FXN act | Neddyl conf
Cc1nc(-c2cccs2)sc1C(=O)NN | -2.6 | 1.8 | -9.2 | -13.2 | 0.3 | -1.0 | ·
CCCCOc1ccc(S(=O)(=O)N2CCN(c3ccc(N4CCN(CC)CC4)nn3)CC2)cc1 | 4.0 | -0.2 | 45.8* | 0.2 | 3.7 | 0.9 | i
CCOC(=O)c1c(-c2ccccc2)n(C)c2ccc(O)cc12 | 0.1 | -0.4 | 41.8* | 7.4 | 7.2 | 1.2 | ·
COc1cc2c(cc1OC)-c1cc(N3CCc4ccccc43)nc(=O)n1CC2 | -5.0 | -0.2 | -49.2 | -0.4 | -2.6 | 2.1 | ·
COCCCN1C(=O)C(CC(=O)NCCc2ccccn2)CC(C(=O)N2CCCCCC2)=C1C (stereo not drawn) | · | · | -2.2 | · | · | · | ·
COc1ccc(C(=O)Nc2sc3c(c2C(=O)O)CC(C)(C)OC3)cc1 | 4.1 | -0.3 | 43.0* | -13.6 | 0.5 | -0.9 | +
O=C(Cc1ccc(Cl)cc1)NNC(=S)NC(=O)c1cccs1 | -13.3 | 0.1 | 53.2* | 109.0* | 1.0 | -0.1 | i
Cc1[nH]c2ccc(C(=O)OCC(=O)Nc3cccc(S(N)(=O)=O)c3)cc2c1C | 11.5 | · | 45.0* | · | 0.6 | 1.3 | i
CCOC(=O)c1ncn2c1[C@@H]1CCNC1C(=O)c1cc(OC)ccc1-2 (stereo partly drawn) | 7.4 | · | -15.6 | · | -1.0 | 2.8 | ·
CCCc1c(C(=O)N/N=C/c2ccc(OC)c(OCc3ccccc3)c2)nnn1-c1nonc1N | 0.4 | 1.2 | 42.4* | · | -2.5 | -0.7 | i
COc1ccc(C2CC(c3ccccc3)=NN2C(=O)COC(=O)CNC(=O)c2ccccc2)cc1 (stereo not drawn) | 1.1 | 0.6 | -16.8 | -10.8 | 0.8 | 1.6 | ·
COc1ccc(CC(NC(C)=O)C(=O)NC2CCN(c3nc(C)cc(C)c3C#N)CC2)c(OC)c1 (stereo not drawn) | -4.0 | 1.1 | 40.8* | -9.5 | 3.7 | -0.1 | i
CCCCC(=O)N(C)c1c(CC)nc2c(OCCOc3ccccc3)cccn12 | · | · | 8.7 | · | · | 0.3 | ·
CCCNC(=O)c1c(N)n(-c2ccc3c(c2)OCO3)c2nc3ccccc3nc12 | 4.1 | -0.3 | 8.2 | 2.8 | 5.0 | -1.0 | ·
Nc1ccc(N=Nc2ccccc2O)c(N)c1 | -11.9 | 3.0 | -138.8 | -5.3 | -11.5 | 2.0 | ·
O=C(Oc1ccc(Cl)c2cccnc12)c1cccc([N+](=O)[O-])c1 | -5.1 | 0.2 | -5.9 | 85.0* | 3.9 | 0.3 | ·
O=C(O)c1cccc(Nc2c3ccccc3nc3ccccc23)c1 | -7.4 | -35.5 | 41.0* | 2.8 | -3.4 | 1.9 | i
CN1/C(=C\C=[N+](C)c2ccccc2)C(C)(C)c2ccccc21 | -11.0 | · | -8.4 | 104.8* | -8.0 | -1.7 | ·
Cc1cccnc1NCc1ccc(O)c2ncccc12 | -27.6 | 3.8 | 0.0 | -26.8 | -23.3 | -0.5 | ·
